Reference: ChEMBL document CHEMBL4038273, “MAO enzymes inhibitory activity of new benzimidazole derivatives including hydrazone and propargyl side chains” (Eur J Med Chem, 2017)

Tests used:
[1] = tested on: Salmonella typhimurium; assay: Genotoxicity in Salmonella typhimurium TA100 assessed as increase in number of revertants at 5 mg/ml in presence of aroclor-1254-induced Sprague-Dawley rat liver microsomal S9 fraction by Ames-MPF assay relative to baseline; format: toxicity; conditions: salmonella enterica subsp. enterica serovar typhimurium, microsomes
Outline: (§1)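 AmesMPF 98/100 fluctuation format with S. typhimurium TA98 (frameshift) and TA100 (base-pair substitution), run with and without S9. Compounds were made up in DMSO at 0.156–5 mg/mL, six levels; solvent control was 4% DMSO. With S9, positive controls were 2-aminoanthracene at 1 µg/mL (TA98) and 2.5 µg/mL (TA100). Wells turned yellow by pH drop were scored positive. Fold over baseline is mean positive wells divided by (zero-dose mean + 1 SD). Student's t-test, p<0.05.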

[2] = tested on: Salmonella typhimurium; assay: Genotoxicity in Salmonella typhimurium TA100 assessed as increase in number of revertants at 0.3125 mg/ml in presence of aroclor-1254-induced Sprague-Dawley rat liver microsomal S9 fraction by Ames-MPF assay relative to baseline; format: toxicity; conditions: salmonella enterica subsp. enterica serovar typhimurium, microsomes; outline: as §1
[3] = tested on: Salmonella typhimurium; assay: Genotoxicity in Salmonella typhimurium TA100 assessed as increase in number of revertants at 0.3125 mg/ml in absence of aroclor-1254-induced Sprague-Dawley rat liver microsomal S9 fraction by Ames-MPF assay relative to baseline; format: toxicity; conditions: salmonella enterica subsp. enterica serovar typhimurium, microsomes; outline: as §1
[4] = tested on: Salmonella typhimurium; assay: Genotoxicity in Salmonella typhimurium TA100 assessed as increase in number of revertants at 1.25 mg/ml in presence of aroclor-1254-induced Sprague-Dawley rat liver microsomal S9 fraction by Ames-MPF assay relative to baseline; format: toxicity; conditions: salmonella enterica subsp. enterica serovar typhimurium, microsomes; outline: as §1
[5] = tested on: Salmonella typhimurium; assay: Genotoxicity in Salmonella typhimurium TA98 assessed as increase in number of revertants at 5 mg/ml in absence of aroclor-1254-induced Sprague-Dawley rat liver microsomal S9 fraction by Ames-MPF assay relative to baseline; format: toxicity; conditions: salmonella enterica subsp. enterica serovar typhimurium, microsomes; outline: as §1
[6] = tested on: Salmonella typhimurium; assay: Genotoxicity in Salmonella typhimurium TA98 assessed as increase in number of revertants at 0.3125 mg/ml in presence of aroclor-1254-induced Sprague-Dawley rat liver microsomal S9 fraction by Ames-MPF assay relative to baseline; format: toxicity; conditions: salmonella enterica subsp. enterica serovar typhimurium, microsomes; outline: as §1
[7] = tested on: Salmonella typhimurium; assay: Genotoxicity in Salmonella typhimurium TA98 assessed as increase in number of revertants at 0.156 mg/ml in absence of aroclor-1254-induced Sprague-Dawley rat liver microsomal S9 fraction by Ames-MPF assay relative to baseline; format: toxicity; conditions: salmonella enterica subsp. enterica serovar typhimurium, microsomes; outline: as §1
[8] = tested on: Salmonella typhimurium; assay: Genotoxicity in Salmonella typhimurium TA100 assessed as increase in number of revertants at 1.25 mg/ml in absence of aroclor-1254-induced Sprague-Dawley rat liver microsomal S9 fraction by Ames-MPF assay relative to baseline; format: toxicity; conditions: salmonella enterica subsp. enterica serovar typhimurium, microsomes; outline: as §1
[9] = tested on: Salmonella typhimurium; assay: Genotoxicity in Salmonella typhimurium TA98 assessed as increase in number of revertants at 0.3125 mg/ml in absence of aroclor-1254-induced Sprague-Dawley rat liver microsomal S9 fraction by Ames-MPF assay relative to baseline; format: toxicity; conditions: salmonella enterica subsp. enterica serovar typhimurium, microsomes; outline: as §1
[10] = tested on: Salmonella typhimurium; assay: Genotoxicity in Salmonella typhimurium TA100 assessed as increase in number of revertants at 0.625 mg/ml in absence of aroclor-1254-induced Sprague-Dawley rat liver microsomal S9 fraction by Ames-MPF assay relative to baseline; format: toxicity; conditions: salmonella enterica subsp. enterica serovar typhimurium, microsomes; outline: as §1
[11] = tested on: Salmonella typhimurium; assay: Genotoxicity in Salmonella typhimurium TA100 assessed as increase in number of revertants at 0.156 mg/ml in presence of aroclor-1254-induced Sprague-Dawley rat liver microsomal S9 fraction by Ames-MPF assay relative to baseline; format: toxicity; conditions: salmonella enterica subsp. enterica serovar typhimurium, microsomes; outline: as §1
[12] = tested on: Salmonella typhimurium; assay: Genotoxicity in Salmonella typhimurium TA100 assessed as increase in number of revertants at 0.625 mg/ml in presence of aroclor-1254-induced Sprague-Dawley rat liver microsomal S9 fraction by Ames-MPF assay relative to baseline; format: toxicity; conditions: salmonella enterica subsp. enterica serovar typhimurium, microsomes; outline: as §1
[13] = tested on: Salmonella typhimurium; assay: Genotoxicity in Salmonella typhimurium TA100 assessed as increase in number of revertants at 0.156 mg/ml in absence of aroclor-1254-induced Sprague-Dawley rat liver microsomal S9 fraction by Ames-MPF assay relative to baseline; format: toxicity; conditions: salmonella enterica subsp. enterica serovar typhimurium, microsomes; outline: as §1
[14] = target: T1, Amine oxidase [flavin-containing] A (Homo sapiens, UniProt P21397); assay: Inhibition of recombinant human MAO-A expressed in baculovirus infected BTI insect cells using tyramine as substrate pretreated for 30 mins followed by substrate addition incubated for 30 mins measured at 5 mins interval by horse-radish peroxidase/amplex red-based fluorometric method
T1 sequence (P21397 whole entry): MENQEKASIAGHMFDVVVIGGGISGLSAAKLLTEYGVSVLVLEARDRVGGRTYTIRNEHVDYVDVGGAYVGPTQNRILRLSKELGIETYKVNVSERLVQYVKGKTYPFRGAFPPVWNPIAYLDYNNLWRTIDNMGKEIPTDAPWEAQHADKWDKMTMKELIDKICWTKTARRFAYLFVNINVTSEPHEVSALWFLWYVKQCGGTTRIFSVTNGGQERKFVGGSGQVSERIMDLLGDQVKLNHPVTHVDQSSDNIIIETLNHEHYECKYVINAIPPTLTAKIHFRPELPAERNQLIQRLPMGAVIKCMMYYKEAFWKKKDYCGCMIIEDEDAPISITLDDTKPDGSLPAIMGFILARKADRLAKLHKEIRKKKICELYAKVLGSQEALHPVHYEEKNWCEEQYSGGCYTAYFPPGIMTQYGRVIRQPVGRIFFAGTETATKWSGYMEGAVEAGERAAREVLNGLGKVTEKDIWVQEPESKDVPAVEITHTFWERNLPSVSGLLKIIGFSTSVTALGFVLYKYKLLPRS
Outline: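 Recombinant hMAO-A (0.5 U/mL stock) or hMAO-B (0.64 U/mL stock) in phosphate buffer, preincubated with inhibitor (solutions 10^-3 to 10^-9 M in 2% DMSO) for 30 min at 37°C. Background-subtracted against DMSO control; quadruplicate.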

[15] = tested on: Salmonella typhimurium; assay: Genotoxicity in Salmonella typhimurium TA98 assessed as increase in number of revertants at 1.25 mg/ml in absence of aroclor-1254-induced Sprague-Dawley rat liver microsomal S9 fraction by Ames-MPF assay relative to baseline; format: toxicity; conditions: salmonella enterica subsp. enterica serovar typhimurium, microsomes; outline: as §1

`C#CCn1c(-c2ccc(C(=O)N/N=C/c3cccnc3)cc2)nc2ccccc21` was tested, and the “fold change (FC)” value [1] was 0.07, the “fold change (FC)” value [2] was 0.27 and the “fold change (FC)” value [3] was 0.99. For the same molecule, the “fold change (FC)” value [4] was 0.33, the “fold change (FC)” value [5] was 0.46 and the “fold change (FC)” value [6] was 0.35. The “fold change (FC)” value [7] was 1.03, the “fold change (FC)” value [8] was 0.64 and the “fold change (FC)” value [9] was 0.74. The “fold change (FC)” value [10] was 0.84, the “fold change (FC)” value [11] was 0.53 and the “fold change (FC)” value [12] was 0.27. For the same molecule, the “fold change (FC)” value [13] was 0.74, the IC50 [14] was 9.59 µM and the “fold change (FC)” value [15] was 0.68.
In the case of `C#CCn1c(-c2ccc(C(=O)N/N=C/c3ccc(F)cc3)cc2)nc2ccccc21`, the “fold change (FC)” value [1] is reported as 1.94, the “fold change (FC)” value [2] is reported as 0.49 and the “fold change (FC)” value [3] is reported as 0.79. The “fold change (FC)” value [4] was 1.46, the “fold change (FC)” value [5] was 0.34 and the “fold change (FC)” value [6] was 2.13. For the same molecule, the “fold change (FC)” value [7] was 0.68, the “fold change (FC)” value [8] was 0.59 and the “fold change (FC)” value [9] was 0.46. The “fold change (FC)” value [10] was 0.69, the “fold change (FC)” value [11] was 0.79 and the “fold change (FC)” value [12] was 1.15. For the same molecule, the “fold change (FC)” value [13] was 0.89, the IC50 [14] was 0.851 µM and the “fold change (FC)” value [15] was 0.28.
